Legend:
Format in all cases: cell-based
[1] = tested on: HO-1 (HMOX1); assay: HO-1; details: LPS-human macrophages, 48 h; 14b at EC50 (5.3 µmol/mL); qPCR
Procedure, shortened: (§1)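 LPS-stimulated human macrophages (inflammatory model) were exposed to test compound at 5.3 µmol/mL for 48 h. Akt and HMOX1 (HO-1) gene expression was measured alongside untreated LPS-macrophages as negative control and dexamethasone-treated macrophages as reference. Expression is reported as fold change relative to untreated macrophage cells.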

[2] = tested on: IL-6; assay: IL-6 level by ELISA in conditioned medium of LPS-human macrophages; details: 14b at EC50 (5.3 µmol/mL), 48 h
Procedure, shortened: (§2)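 IL-6, IL-1β, TNF-α and NF-κB levels were measured in LPS-stimulated human macrophages exposed to test compound. Comparison groups were untreated LPS-macrophages as negative control and dexamethasone-treated macrophages as reference.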

[3] = tested on: TNF-α; assay: TNF-α level by ELISA in conditioned medium of LPS-human macrophages; details: 14b at EC50 (5.3 µmol/mL), 48 h
Procedure, shortened: as §2

[4] = tested on: NF-kβ; assay: NF-kβ level by ELISA in LPS-human macrophages; details: 14b at EC50 (5.3 µmol/mL), 48 h
Procedure, shortened: as §2

[5] = tested on: IL-1β; assay: IL-1β level by ELISA in conditioned medium of LPS-human macrophages; details: 14b at EC50 (5.3 µmol/mL), 48 h
Procedure, shortened: as §2

[6] = tested on: Akt; assay: Akt gene expression by qPCR in LPS-human macrophages; details: 48 h, 14b at EC50 (5.3 µmol/mL)
Procedure, shortened: as §1

| Structure (SMILES) | upregulation of HO-1 gene expression compared to untreated macrophage cells [1] [fold] | reduction in IL-6 level relative to negative control cells [2] [fold] | reduction in TNF-α level relative to untreated control cells [3] [fold] | NF-kβ modulation compared with Dexa (in words) [4] | reduction in NF-kβ level relative to untreated control cells [4] [fold] | reduction in IL-1β level relative to untreated macrophage cells [5] [fold] | increase in Akt gene expression relative to untreated macrophage cells [6] [fold] |
| --- | --- | --- | --- | --- | --- | --- | --- |
| COc1ccc(C(C)=NNC(=O)COc2ccc3c(C)cc(=O)oc3c2C)cc1OC [Compound 14b, 2–(4,8-Dimethyl-2-oxo-2H-chromen-7-yloxy)-N'-(1–(3,4-dimethoxyphenyl)ethylidene)acetohydrazide] | 6.5 | 1.41 | 1.19 | comparable efficacy to Dexa | 2.31 | 1.65 |  |
| C[C@@H]1C[C@H]2[C@@H]3CCC4=CC(=O)C=C[C@]4(C)[C@@]3(F)[C@@H](O)C[C@]2(C)[C@@]1(O)C(=O)CO [Dexa, dexamethasone, reference compound] | 4.38 |  |  |  |  |  | 3.2 |

From publication PMC10413923 (Journal of Enzyme Inhibition and Medicinal Chemistry, 2023)
